The source made the active and inactive calls. The calls are words filed in the database; no cut-off is given here.

The test system of series [1] is Meriones unguiculatus. As to the kind of experiment: Cerebral protective activity in cerebral ischemia-induced Mongolian gerbil assessed as passive avoidance test value at 100 mg/kg, po pretreated for 30 mins followed by bilateral ligation-induced ischemia for 5 mins measured on day 1 post 3 days ischemia induction relative to control. It counts as functional.
For series [2], the system named is Meriones unguiculatus. Description: Cerebral protective activity in anesthetized cerebral ischemia-induced Mongolian gerbil hippocampus assessed as protective values on density of surviving neurons in CA1 subfields of hippocampus at 100 mg/kg, po pretreated for 30 mins followed by bilateral ligation-induced ischemia for 5 mins measured on day 1 post 3 days ischemia induction by hematoxylin and eosin staining based microscopic analysis relative to control. Format: functional.

Series [3] deals with Meriones unguiculatus. Description: Cerebral protective activity in cerebral ischemia-induced Mongolian gerbil assessed as reduction in neuronal cell death at 30 mg/kg, po administered at 3hrs after cerebral ischemia induction. It counts as functional, organism-based. The method in brief:
(§1)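 Gerbils (n = 10) subjected to bilateral carotid ligation ischemia, then given 30 mg/kg orally at 3 h or at 3 h and 6 h after ischemia. Brains perfusion-fixed in 10% neutral formalin and paraffin-embedded. 5-µm coronal sections stained with H&E. Surviving CA1 hippocampal neurons counted (/mm). Mean ± SEM, Student's t-test.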

The nature of series [4]: Toxicity in Mongolian gerbil assessed as reduction in systolic blood pressure at 30 to 100 mg/kg, po. Format: organism-based, Meriones unguiculatus. To be noted: in vivo. A digest of the protocol:
(§2)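 Heart rate and mean systolic blood pressure recorded in gerbils after oral doses of 30 and 100 mg/kg.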

A short description of series [5]: Toxicity in Mongolian gerbil assessed as reduction in heart rate at 30 to 100 mg/kg, po. Format: organism-based, Meriones unguiculatus. To be noted: in vivo. The method in brief:
as §2

A short description of series [6]: Toxicity in Mongolian gerbil assessed as locomotion-reducing effect at 30 to 100 mg/kg, po. It counts as organism-based, Meriones unguiculatus. Particulars: in vivo.
The subject of series [7] is Meriones unguiculatus. Description: Cerebral protective activity in cerebral ischemia-induced Mongolian gerbil assessed as reduction in neuronal cell death in CA1 subfields of hippocampus at 30 mg/kg, po administered twice at 3 and 6 hrs after cerebral ischemia induction. Format: functional, organism-based. A digest of the protocol:
as §1

Series [8] deals with Meriones unguiculatus. As to the kind of experiment: Cerebral protective activity against ischemia in Mongolian gerbil assessed as reduction in 45Ca2+ accumulation in brain at 30 mg/kg, po administered after cerebral ischemia induction for 15 mins in presence of 45CaCl2 by autoradiographic analysis.
Series [9] can be described thus: Toxicity in Mongolian gerbil assessed as effect on body temperature at 30 to 100 mg/kg, po. It counts as organism-based, Meriones unguiculatus. To be noted: in vivo.
The test system of series [10] is Meriones unguiculatus. Description: Cerebral protective activity against kainic acid-induced neuronal necrosis in po dosed Mongolian gerbil administered after kainic acid injection. It counts as functional, organism-based. The method in brief: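 Male Mongolian gerbils (n = 10), fasted overnight, given atropine (5.0 µg/animal) and pentobarbital anesthesia (40 mg/kg ip). Kainic acid in saline at pH 7.4 (0.2 µL of 1.0 µg/µL) infused stereotaxically into right hippocampal CA3 over 4.0 min. Drug dosed orally after the lesion. Perfusion-fixed 4 days later. Surviving CA1 neuron density (/mm) scored. Mean ± SEM.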

As to `COc1c(OC)c2c3c(cc(=O)n2C)c2ccccc2n3c1=O`, the Activity result in [1] is “<=40%”; in series [2], 24.3%.
For `COc1ccc2c3ccn(C)c4cc(=O)c(=O)n(c3-4)c2c1` the same measures were “>=40 - 60%” and 53.8%.
Regarding `COC(=O)c1nccc2c1[nH]c1ccccc12`, the Activity result in [1] was “<=40%”; in series [2] it was 30.1%.
For `Cn1ccc2c3n(c(=O)c(=O)cc1-3)c1ccccc21` the same measures were above 80% and 84.6%.
For `Cn1ccc2c3n(c(=O)c(=O)cc1-3)c1c(Br)cc(Br)cc21` the same measures were “<=40%” and 3%.
In the case of `Cn1ccc2c3n(c(=O)c(=O)cc1-3)c1ccc(Br)cc21`, the results for the Activity entry in series [1] and in series [2] were “<=40%” and 27.3%, respectively.
On to `COc1c2n(C)ccc3c-2n(c(=O)c1=O)c1ccccc31`, for which the outcome in series [3], in [7], in [8] and in series [10] was Active. In addition, the Activity entry is “Non-Toxic” in [4]; above 80% in series [1]; “Non-Toxic” in [5]; “Non-Toxic” in series [6]; “Non-Toxic” in series [9]; 73.1% in [2].
With `COC(=O)[C@@H]1Cc2c([nH]c3ccccc23)[C@H](C)N1`, the values for the Activity entry in [1] and in [2] were “<=40%” and 18.6%, respectively.
For `CC[C@@H]1N[C@H](C(=O)O)Cc2c1[nH]c1ccccc21` the same measures were “<=40%” and 10.9%.
For the compound `COc1c(O)c(=O)n2c3ccccc3c3ccnc1c32`, the Activity result in series [1] was “<=40%”; in [2], 13.9%.
Consider `CCc1c2n(C)ccc3c-2n(c(=O)c1=O)c1ccccc31`, for which the results for the Activity entry in series [1] and in series [2] were “<=40%” and 26.3%, respectively.
In the case of `[O-][n+]1ccc2c(c1)[nH]c1ccccc12`, the Activity result in [1] is given as “<=40%”; in [2] it was 13.8%.
Turning to `COc1c(OC)c2nc(O)cc3c4ccccc4n(c1=O)c23`, the Activity entry is “<=40%” in [1] and 2.8% in [2].
For `Cc1c2[nH]c3ccccc3c2cc[n+]1[O-]` the same measures were “<=40%” and 14.2%.
For `CCn1ccc2c3n(c(=O)c(=O)cc1-3)c1ccccc21`, the Activity entry in series [1] was “<=40%”; in [2], 92.3%.
Consider `C[C@@H]1N[C@H](C(=O)O)Cc2c1[nH]c1ccccc21`, for which the values for the Activity result in [1] and in series [2] were “<=40%” and -13.6%, respectively.
Take `COc1c(O)c(=O)n2c3ccccc3c3cc(O)nc1c32`: the Activity result in series [1] was “<=40%”; in series [2] it was 26.2%.
For `Cn1c(=O)cc2c3ccccc3n3c(=O)ccc1c23` the same measures were “<=40%” and 10.6%.
In the same order, the values of `CCn1ccc2c3n(c(=O)c(=O)c(OC)c1-3)c1ccccc21` are “<=40%” and 46.2%.
As to `COc1c(OC)c2nccc3c4ccccc4n(c1=O)c23` [4,5-DIMETHOXYCANTHIN-6-ONE], the Activity result in series [1] is “<=40%”; in series [2], 20.8%.
Take `COc1c2n(C)ccc3c-2n(c(=O)c1=O)c1c(Br)cc(Br)cc31`: the Activity entry in series [1] is listed as “<=40%”; in series [2], -8.1%.
For `COc1c2n(C)ccc3c-2n(c(=O)c1=O)c1ccc(Br)cc31` the same measures were “<=40%” and -0.8%.

For the origin of these results see ChEMBL document CHEMBL3856259, “Evaluation of canthinone alkaloids as cerebral protective agents” (Bioorg Med Chem Lett, 2016).
